Screening data (PubChem)
An excerpt weighted towards active compounds, which were near 1.6% of everything screened.
A1 inh – inhibitors of the anti-apoptotic protein A1, read as caspase activation; MEF A1-2A-BIM cells, Caspase-Glo 3/7 luminescence, 3 h; percent of clofoctol response, vehicle zero; caspase activation, % (test concentration not listed); 0.066% of 330,000 active; AID 2462;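 active means over half of replicate activation scores above 10%, or exactly half above 10 with the replicate mean above 10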
SR-BI DiI inh – blocks mouse SR-BI lipid uptake from DiI-HDL | 0.96% of 320,000 active | ldlA[mSR-BI] CHO cells, DiI-HDL uptake fluorescence, 3 h | inhibition, % at 12.5 µM | AID 488896;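 active means mean replicate inhibition of at least 70% and a set share of replicates each scoring 70 or more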
Target sequence (Q61009 whole entry, looked up): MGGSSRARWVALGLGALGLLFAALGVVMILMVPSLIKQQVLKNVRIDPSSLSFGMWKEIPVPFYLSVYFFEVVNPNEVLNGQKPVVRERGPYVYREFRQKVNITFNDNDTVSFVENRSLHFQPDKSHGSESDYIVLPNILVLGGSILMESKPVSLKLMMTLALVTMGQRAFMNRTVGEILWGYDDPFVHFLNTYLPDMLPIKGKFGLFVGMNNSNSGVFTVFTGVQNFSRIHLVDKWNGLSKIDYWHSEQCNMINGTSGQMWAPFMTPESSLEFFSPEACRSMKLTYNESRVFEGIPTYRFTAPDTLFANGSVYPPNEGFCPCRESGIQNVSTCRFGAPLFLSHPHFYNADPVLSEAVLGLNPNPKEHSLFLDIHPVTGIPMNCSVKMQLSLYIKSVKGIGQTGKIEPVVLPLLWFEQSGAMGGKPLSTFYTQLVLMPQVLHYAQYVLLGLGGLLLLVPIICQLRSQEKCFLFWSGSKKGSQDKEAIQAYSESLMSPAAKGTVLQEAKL
Vif inh – blocks HIV Vif function. HEK293T cells, Vif self-association by quenched fluorescence, imaging, 24 h. inhibition, % at 7.49 µM. 0.35% of 340,000 active. AID 602346; in the data active means inhibition above about 50%, passing the limit was not always enough
TAG inh – triacylglycerol accumulation inhibition; H9c2 cells, Nile Red lipid (TAG) fluorescence; cells loaded with 200 µM oleic acid; inhibition, % at 12.5 µM; 0.66% of 230,000 active; AID 651582;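 active means pattern-corrected inhibition of lipid staining of at least 50% with the nuclear-stain viability signal not falling by more than 50%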
SR-BI uptake up – SR-BI HDL lipid transfer activation. 0.096% of 320,000 active. AID 504775. CHO ldlA[mSR-BI] cells, DiI-HDL uptake fluorescence, 3 h; 100 = double the neutral-control signal. activation, % at 12.5 µM;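 active means mean replicate activation of at least 60% and every replicate at or above 60%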
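System: CHO ldlA[mSR-BI] cells / Medium: HEPES-buffered (25 mM, pH 7.4) F12 plus 0.5% BSA / Probe or stimulus: labelled HDL, 10 µg/mL / Doses: single compound concentration, delivered by pin transfer / Schedule: 3 h, 37 °C / Measured by: DiI fluorescence, bottom read / Measure: cell-associated DiI fluorescence as measure of HDL uptake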
TAG conf – triacylglycerol accumulation inhibition, confirmation. shares compounds with TAG inh. H9c2 lipid accumulation, Nile Red fluorescence; cells loaded with 200 µM oleic acid. inhibition, % at 12.5 µM. 71% of 990 active. AID 651629;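 active means mean inhibition across replicates of 40% or more; inactive means mean inhibition below 40%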
Of the large screens only hits and unclear results are named; the others gave an inactive call (follow-up assays come after a bar, where shown).

Cc1cccc2c(N=Nc3ccc(S(=O)(=O)Nc4ccc(Cl)cc4)cc3[N+](=O)[O-])c(O)[nH]c12	SR-BI DiI inh 96.8, TAG inh 54.0 | TAG conf 51.0
Cc1ccc(NC(=O)Cn2nnc(-c3ccccc3NC(=O)c3cccs3)n2)cc1	TAG inh 56.5 | TAG conf 70.6
Nn1c(SCC(=O)Nc2ccc(OC(F)F)cc2)nnc(Cc2ccccc2)c1=O	none
NC(=O)c1nsc(C(=O)N(c2ccccc2F)C(C(=O)NCc2ccc(F)cc2)c2ccc(O)cc2)c1N (configuration not stated)	none (no result: TAG inh)
O=C(Cn1cc[n+](CC(=O)c2ccc(Cl)cc2Cl)c1)c1ccc(Cl)cc1Cl	TAG inh 60.1 (no result: SR-BI DiI inh, SR-BI uptake up) | TAG conf 44.2
COc1ccc(-c2oc(=O)c3cc(OC)c(OC)cc3c2/C=C/c2ccc([N+](=O)[O-])cc2)cc1	TAG inh 54.0 | TAG conf inactive
CCOc1ccc(NC(=O)CN(C)C(=O)c2sc3ccccc3c2Cl)cc1OCC	none
COc1ccc(C(=O)c2ccc(Cl)cc2)cc1	none
O=c1nc(N/N=C/C=C/c2ccccc2)cn[nH]1	TAG inh 63.9 (no result: SR-BI DiI inh, SR-BI uptake up) | TAG conf inactive
O=C(COc1ccc(Cl)cc1Cl)NN=C1c2ccccc2-c2ccccc21	TAG inh 50.7 | TAG conf inactive
CC(C)=CCc1cc(-c2oc3cc(O)cc(O)c3c(=O)c2O)ccc1O	none (no result: TAG inh)
C=C(C)COc1ccc(-c2[nH]ncc2-c2ccc(OC)c(OC)c2)c(O)c1	none
Cc1ccc(C)c(Nc2c([N+](=O)[O-])c(=O)oc3ccccc23)c1	none
COc1ccccc1N/C(=N/S(=O)(=O)c1ccc(C)cc1)c1ccccc1	none (no result: TAG inh)
Cc1cc(N2CCOCC2)n2nc(C)c(-c3ccccc3)c2n1	TAG inh 59.9 | TAG conf 46.1
COC(=O)C=C1CCC2C3CCC4=CC(=O)C(Br)CC4(C)C3C(=O)CC12C (configuration not stated)	TAG inh 63.1 (no result: A1 inh) | TAG conf 84.6
CCCC(=O)Nc1nc2ccc(NC(=O)c3ccccc3F)cc2s1	TAG inh 52.2 | TAG conf 81.5
N#CC1=C(N)Oc2cc(Nc3ccccc3)ccc2C1c1ccncc1 (configuration not stated)	TAG inh 57.0 | TAG conf 83.3
CCOC(=O)c1sc(NC(=O)c2ccc(Cl)s2)cc1C	none
COc1ccc(C(=O)NNC(=O)Cc2ccc(-c3ccccc3)cc2)cc1OC	TAG inh 57.2 | TAG conf inactive
Cc1nc2c(ccc3nc(NC(=O)Cc4cccc5ccccc45)sc32)s1	TAG inh 51.0 | TAG conf 57.9
COCCn1cnc2c(c1=O)c1nc3ccccc3nc1n2/N=C/c1ccc(OC)c(OC)c1	TAG inh 67.9 | TAG conf 88.0
COc1ccc(-c2nc3ccc(Cl)cn3c2NC2CCCCC2)cc1SC1CCCCC1	TAG inh 63.0 (no result: A1 inh) | TAG conf 69.7
CSC1=NC(C(Cl)(Cl)Cl)N=C(c2ccc(C)cc2)N1 (configuration not stated)	TAG inh 56.0 | TAG conf 50.0
C(#CCN1CCCC1)CC(c1ccccc1)c1ccccc1	none (no result: TAG inh)
COc1cc(NC(=O)C2(C)CCCN(C(C)C)C2)cc(OC)c1OC (configuration not stated)	none (no result: A1 inh, SR-BI DiI inh, SR-BI uptake up)
CCN(CC)CCCN(C(=O)c1cccs1)c1nc(-c2ccc(OC)cc2)cs1	TAG inh 55.4 | TAG conf 46.6
COc1ccc2sc(-c3ccccc3OC)c(-c3ccc(OCCN4CCOCC4)cc3)c2c1	none (no result: A1 inh)
CN(C)c1ccc(NC(=O)Nc2nc(C(N)C3CCCCC3)cs2)cc1 (configuration not stated)	TAG inh 74.4 (no result: A1 inh, SR-BI DiI inh, SR-BI uptake up) | TAG conf 55.6
COc1ccc(-c2csc(NC(=S)NC(=O)/C=C/c3ccco3)n2)cc1Br	TAG inh 78.9 (no result: Vif inh) | TAG conf 86.6
O=C(NCc1cc(Cl)cc(Cl)c1)c1ccc2nc([C@@H]3O[C@H](CO)[C@@H](O)[C@H]3O)[nH]c2c1	none (no result: A1 inh, SR-BI DiI inh, SR-BI uptake up)
